These results are taken from ChEMBL document CHEMBL4371095, “Triazole-Based Inhibitors of the Wnt/β-Catenin Signaling Pathway Improve Glucose and Lipid Metabolisms in Diet-Induced Obese Mice” (J Med Chem, 2019).

The target of one series is Axin-1 (Homo sapiens) (UniProt O15169). Briefly: Stabilization of Axin1 in human HuH7 cells assessed as decrease in lipid accumulation at 5 uM after 36 hrs by nile red staining based fluorescence microscopic method. The series is classed as cell-based. Put shortly: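 Huh7 cells on collagen I-coated coverslips were treated with 5 μM compound for 36 h, then with 200 μM sodium oleate for a further 12–16 h. Cells were stained with 1 μM Nile red in HBSS for 10 min at 37 °C in the dark and imaged by fluorescence microscopy at 552/636 nm.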
Chain of Axin-1 (Homo sapiens) (O15169 whole entry): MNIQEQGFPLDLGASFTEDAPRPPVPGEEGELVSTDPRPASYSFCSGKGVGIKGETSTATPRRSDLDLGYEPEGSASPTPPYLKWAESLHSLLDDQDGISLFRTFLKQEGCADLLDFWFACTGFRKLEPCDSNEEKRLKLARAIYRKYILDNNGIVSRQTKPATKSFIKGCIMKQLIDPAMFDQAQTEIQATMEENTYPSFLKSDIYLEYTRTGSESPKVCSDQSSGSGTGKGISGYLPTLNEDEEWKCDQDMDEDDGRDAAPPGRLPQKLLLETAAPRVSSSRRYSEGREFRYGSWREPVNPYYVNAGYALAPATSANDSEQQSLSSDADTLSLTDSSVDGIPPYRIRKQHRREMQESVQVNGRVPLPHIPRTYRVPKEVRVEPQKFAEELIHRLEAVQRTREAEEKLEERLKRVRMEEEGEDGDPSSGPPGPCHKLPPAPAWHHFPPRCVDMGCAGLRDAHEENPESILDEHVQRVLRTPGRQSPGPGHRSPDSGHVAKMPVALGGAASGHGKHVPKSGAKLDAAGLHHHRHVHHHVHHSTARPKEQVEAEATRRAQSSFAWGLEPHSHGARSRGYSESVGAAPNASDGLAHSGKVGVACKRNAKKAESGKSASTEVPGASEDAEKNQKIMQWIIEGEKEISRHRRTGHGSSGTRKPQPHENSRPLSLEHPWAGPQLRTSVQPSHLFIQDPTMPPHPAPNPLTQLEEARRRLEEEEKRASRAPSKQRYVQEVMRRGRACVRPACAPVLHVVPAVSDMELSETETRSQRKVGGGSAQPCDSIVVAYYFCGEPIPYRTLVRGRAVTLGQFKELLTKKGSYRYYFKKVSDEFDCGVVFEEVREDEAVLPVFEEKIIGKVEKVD

Series [1] concerns HEK293. Briefly: Growth inhibition of unstimulated HEK293 cells up to 100 uM after 72 hrs by CellTiter-Fluor assay. The series is classed as cell-based. The following applies: human, hek293, 72 h. Put shortly:
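Unstimulated HEK293 cells were plated at 3.5×10^5/well and grown for 24 h, then incubated with compound for 72 h. Viability was read with CellTiter-Fluor.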

Series [2] is described as follows: Inhibition of Wnt3a activated Wnt/beta-catenin signaling (unknown origin) expressed in HEK293 cells harboring TCF/LEF-responsive luciferase preincubated with cells followed by Wnt3a addition and measured after 24 hrs by luciferase reporter gene assay. The series is classed as cell-based. To be noted: Homo sapiens. Put shortly:
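HEK293 cells stably carrying TOPFlash/GFP were plated at 2000/well in DMEM with 10% FBS and kept overnight at 37 °C. Compound was pin-transferred, then recombinant human Wnt-3a was added (200 ng/mL working stock). After 24 h at 37 °C, ONE-Glo luminescence was read after 30 min. IC50 is mean ± SE from three independent experiments.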

For series [3], the system named is HEK293. Briefly: Growth inhibition of HEK293 cells harboring Wnt after 24 hrs by CellTiter-Fluor assay. Type of series: cell-based. To be noted: human, hek293, 24 h. The method, boiled down: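 HEK293 cells stably carrying the TOPFlash reporter were plated at 2000/well in DMEM with 10% FBS and incubated overnight. Compound was added with recombinant human Wnt-3a, then incubated 24 h at 37 °C. CellTiter-Fluor reagent was added and fluorescence read after 30 min at 37 °C.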

Series [4] concerns HEK293. Briefly: Inhibition of LiCl-activated Wnt/beta-catenin/Axin signaling (unknown origin) expressed in HEK293 cells assessed as degradation of beta-catenin by measuring decrease in beta-catenin protein expression after 24 hrs by Western blot method. The following applies: Homo sapiens. Type of series: cell-based. The method, boiled down:
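HEK293 cells were treated with compound in the presence of lithium chloride for 24 h. Lysis buffer contained 10 mM HEPES, 100 μM EDTA, 10 mM KCl, 0.5% NP40 and inhibitors. Protein was quantified by BCA, resolved on 10% SDS-PAGE, and immunoblotted for β-catenin.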

Series [5] in a line: Oral bioavailability in mouse. To be noted: in vivo. Type of series: ADME, organism-based.

Calls of active or inactive are those of the source. The rule behind the calls is not given here.

As to `Oc1nc(-c2ccc(C(F)(F)F)cc2)nc2c1CSCC2`, on Axin-1 (Homo sapiens), the outcome was Active.

In the case of `Cc1c(C(=O)Nc2ccc3ccccc3n2)nnn1-c1ccccc1F`, the entries for the “growth inhibition (GI)” value with HEK293 [1] and in the series on HEK293 [3] were “Toxic” and “Non-Toxic”, respectively. In addition, in series [2], the midpoint of inhibition, the IC50, lay at 1.2 nM.

In the case of `Cc1c(C(=O)Nc2ccc3ccccc3n2)nnn1-c1cccc2ccccc12`, the inhibition result in the series with HEK293 [4] was “inactive”. For the same compound, the IC50 in series [2] turned out to be 5500 nM. Moreover, the “growth inhibition (GI)” value with HEK293 [3] is reported as “Non-Toxic”.

In turn, `Cc1c(C(=O)Nc2ccc3ccccc3n2)nnn1-c1ccccc1Br` gave a 50% inhibitory concentration (IC50) in series [2] of 7.6 nM. Besides, the “growth inhibition (GI)” value in the series with HEK293 [3] was “Non-Toxic”.

As for `Cc1ccccc1-n1nnc(C(=O)Nc2ccc3cc(CN4CCOCC4)ccc3n2)c1C`, inhibition in series [2] was half-maximal at 1300 nM (IC50). In the series with HEK293 [3], the “growth inhibition (GI)” value was “Non-Toxic”.

On to `Cc1cc(/C=C/c2ccc3cc(N(C)C)ccc3[n+]2C)c(C)n1-c1ccccc1` [PYRVINIUM], for which half-maximal inhibition in series [2] (IC50) required 750 nM. Besides, in series [5], the bioavailability is less than 1%.

Consider `Cc1ccc(-n2nnc(C(=O)Nc3ccc4ccccc4n3)c2C)cc1`, for which the IC50 in series [2] is more than 10000 nM. Also, in the series on HEK293 [3], the “growth inhibition (GI)” value is given as “Non-Toxic”.

In series [2], `Cc1ccccc1-n1nnc(C(=O)Nc2ccc3cc(CN4CCSCC4)ccc3n2)c1C` showed a half-maximal inhibitory concentration (IC50) of 230 nM. The “growth inhibition (GI)” value with HEK293 [3] is reported as “Non-Toxic”.

The compound `CC(C)c1c(C(=O)Nc2ccc3ccccc3n2)nnn1-c1ccccc1F` showed a 50% inhibitory concentration (IC50) in series [2] of 25 nM. The “growth inhibition (GI)” value with HEK293 [3] is “Non-Toxic”.

`Cc1ccccc1-n1nnc(C(=O)Nc2ccc3ccccc3c2)c1C` gave an IC50 in series [2] of 4900 nM. For the same compound, in the series with HEK293 [3], the “growth inhibition (GI)” value is recorded as “Non-Toxic”.

Turning to `Cc1c(C(=O)Nc2ccc3ccccc3n2)nnn1-c1ccccc1N1CCOCC1`, in series [2], the IC50 was found to be 1900 nM. In the series with HEK293 [3], the “growth inhibition (GI)” value is on record as “Non-Toxic”.

The compound `Cc1cccc(-n2nnc(C(=O)Nc3ccc4ccccc4n3)c2C)c1C` had an IC50 in series [2] of 140 nM. Further, the “growth inhibition (GI)” value in the series with HEK293 [3] is “Non-Toxic”.

In series [2], `Cc1ccccc1-n1nnc(C(=O)Nc2ccc3cc(CN4CCCCC4)ccc3n2)c1C` displayed a 50% inhibitory concentration (IC50) of 1200 nM. Moreover, the “growth inhibition (GI)” value with HEK293 [3] was “Non-Toxic”.

With `Cc1ccc(-n2nnc(C(=O)Nc3ccc4ccccc4n3)c2C)c(C)c1`, the IC50 in series [2] worked out at 270 nM. Moreover, the “growth inhibition (GI)” value in the series on HEK293 [3] was “Non-Toxic”.

Consider `Cc1c(C(=O)Nc2ccc3ccccc3n2)nnn1-c1ccccc1C#N`, for which the concentration for half-maximal inhibition (IC50) in series [2] stood at 34 nM. Besides, the “growth inhibition (GI)” value with HEK293 [3] is “Non-Toxic”.

As to `Cc1c(C(=O)Nc2ccc3ccccc3n2)nnn1-c1ccccc1C(N)=O`, in series [2], the IC50 was more than 10000 nM. In addition, the “growth inhibition (GI)” value in the series with HEK293 [3] is “Non-Toxic”.

In series [2], `Cc1c(C(=O)Nc2ccc3ccccc3n2)nnn1-c1ccccc1-c1ccccc1` returned an IC50 of 390 nM. For the same compound, the “growth inhibition (GI)” value in the series with HEK293 [3] was “Non-Toxic”.

The compound `CC(=O)c1ccccc1-n1nnc(C(=O)Nc2ccc3ccccc3n2)c1C` displayed a concentration for half-maximal inhibition (IC50) in series [2] of 8800 nM. The “growth inhibition (GI)” value in the series on HEK293 [3] is “Non-Toxic”.

`Cc1ccccc1-n1nnc(C(=O)Nc2ccc3cc(Br)ccc3n2)c1C` gave an IC50 in series [2] of 830 nM. The “growth inhibition (GI)” value with HEK293 [3] is recorded as “Non-Toxic”.

As for `COc1ccccc1-n1nnc(C(=O)Nc2ccc3ccccc3n2)c1C`, in series [2], half-maximal inhibition (IC50) required 18 nM. In addition, the “growth inhibition (GI)” value in the series on HEK293 [3] was “Non-Toxic”.

Regarding `Cc1cccc(-n2nnc(C(=O)Nc3ccc4ccccc4n3)c2C)c1`, the concentration for half-maximal inhibition (IC50) in series [2] is more than 10000 nM. The “growth inhibition (GI)” value with HEK293 [3] is “Non-Toxic”.

In turn, `CCc1c(C(=O)Nc2ccc3ccccc3n2)nnn1-c1ccccc1F` registered an IC50 in series [2] of 4.7 nM. In the series with HEK293 [3], the “growth inhibition (GI)” value is reported as “Non-Toxic”.
